From ChEMBL document CHEMBL1765074, “Synthesis, evaluation and structural studies of antiproliferative tubulin-targeting azetidin-2-ones” (Bioorg Med Chem, 2011)

Experiments:
MCF7 [1] = test: Antiproliferative activity against human MCF7 cells by MTT assay; assay type: functional, cell-based
How it was run: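 MCF-7 cells grown in Eagle's MEM with 10% FBS, 2 mM L-glutamine, penicillin/streptomycin and 1% non-essential amino acids. Seeded at 2.5×10^4 cells/mL, left 24 h at 37°C, then treated 72 h across 1 nM–100 μM from ethanol stocks (vehicle 1% v/v). MTT at 1 mg/mL final for 2 h in darkness, DMSO solubilisation, absorbance read. IC50 is the mean of at least three experiments in triplicate.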

MDA-MB-231 [2] = test: Antiproliferative activity against human MDA-MB-231 cells by MTT assay; assay type: functional, cell-based
How it was run: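 MDA-MB-231 cells in DMEM with 10% FBS, 2 mM L-glutamine and penicillin/streptomycin were seeded at 2.5×10^4 cells/mL and held 24 h at 37°C. They then got ethanol-stock compound over 1 nM–100 μM (vehicle 1% v/v ethanol) for 72 h. MTT at 1 mg/mL final was added for 2 h in the dark, then DMSO for 20 min before absorbance. Untreated = 100% viability. IC50 is the mean ± S.E.M. of ≥3 triplicate experiments.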

CCRF-CEM = test: Antiproliferative activity against human CCRF-CEM cells; assay type: functional; details: read-out: LC50 (the source's name)
HL-60(TB) = test: Antiproliferative activity against human HL-60(TB) cells; assay type: functional; details: read-out: LC50 (the source's name)
K562 = test: Antiproliferative activity against human K562 cells; assay type: functional; details: read-out: LC50 (the source's name)
A549 = test: Antiproliferative activity against human A549 cells; assay type: functional; details: read-out: LC50 (the source's name)
EKVX = test: Antiproliferative activity against human EKVX cells; assay type: functional; details: read-out: LC50 (the source's name)
HOP-62 = test: Antiproliferative activity against human HOP62 cells; assay type: functional; details: read-out: LC50 (the source's name)
HOP-92 = test: Antiproliferative activity against human HOP92 cells; assay type: functional; details: read-out: LC50 (the source's name)
NCI-H226 = test: Antiproliferative activity against human NCI-H226 cells; assay type: functional; details: read-out: LC50 (the source's name)
COLO 205 = test: Antiproliferative activity against human COLO205 cells; assay type: functional; details: read-out: LC50 (the source's name)
HCC 2998 = test: Antiproliferative activity against human HCC2998 cells; assay type: functional; details: read-out: LC50 (the source's name)
HCT-116 = test: Antiproliferative activity against human HCT116 cells; assay type: functional; details: read-out: LC50 (the source's name)
SF-268 = test: Antiproliferative activity against human SF268 cells; assay type: functional; details: read-out: LC50 (the source's name)
SF-295 = test: Antiproliferative activity against human SF295 cells; assay type: functional; details: read-out: LC50 (the source's name)
SF-539 = test: Antiproliferative activity against human SF539 cells; assay type: functional; details: read-out: LC50 (the source's name)
LOX IMVI = test: Antiproliferative activity against human LOXIMVI cells; assay type: functional; details: read-out: LC50 (the source's name)
Malme-3M = test: Antiproliferative activity against human MALME-3M cells; assay type: functional; details: read-out: LC50 (the source's name)
M14 = test: Antiproliferative activity against human M14 cells; assay type: functional; details: read-out: LC50 (the source's name)
SK-MEL-2 = test: Antiproliferative activity against human SK-MEL-2 cells; assay type: functional; details: read-out: LC50 (the source's name)
IGROV-1 = test: Antiproliferative activity against human IGROV1 cells; assay type: functional; details: read-out: LC50 (the source's name)
OVCAR-4 = test: Antiproliferative activity against human OVCAR4 cells; assay type: functional; details: read-out: LC50 (the source's name)
OVCAR-5 = test: Antiproliferative activity against human OVCAR5 cells; assay type: functional; details: read-out: LC50 (the source's name)
786-0 = test: Antiproliferative activity against human 786-0 cells; assay type: functional; details: read-out: LC50 (the source's name)
A498 = test: Antiproliferative activity against human A498 cells; assay type: functional; details: read-out: LC50 (the source's name)
ACHN = test: Antiproliferative activity against human ACHN cells; assay type: functional; details: read-out: LC50 (the source's name)
CAKI-1 = test: Antiproliferative activity against human Caki1 cells; assay type: functional; details: read-out: LC50 (the source's name)
PC-3 = test: Antiproliferative activity against human PC3 cells; assay type: functional; details: read-out: LC50 (the source's name)
MCF7 [3] = test: Antiproliferative activity against human MCF7 cells; assay type: functional; details: read-out: LC50 (the source's name)
NCI/ADR-RES = test: Antiproliferative activity against human NCI/ADR-RES cells; assay type: functional; details: read-out: LC50 (the source's name)
MDA-MB-231 [4] = test: Antiproliferative activity against human MDA-MB-231 cells; assay type: functional; details: read-out: LC50 (the source's name)
MDA-MB-435 = test: Antiproliferative activity against human MDA-MB-435 cells; assay type: functional; details: read-out: LC50 (the source's name)
MOLT-4 = test: Antiproliferative activity against human MOLT4 cells; assay type: functional; details: read-out: LC50 (the source's name)
RPMI-8226 = test: Antiproliferative activity against human RPMI8226 cells; assay type: functional; details: read-out: LC50 (the source's name)
NCI-H23 = test: Antiproliferative activity against human NCI-H23 cells; assay type: functional; details: read-out: LC50 (the source's name)
[5] = Antiproliferative activity against human […] cells; assay type: functional; details: read-out: LC50 (the source's name)
NCI-H460 = test: Antiproliferative activity against human NCI-H460 cells; assay type: functional; details: read-out: LC50 (the source's name)
NCI-H522 = test: Antiproliferative activity against human NCI-H522 cells; assay type: functional; details: read-out: LC50 (the source's name)
HCT-15 = test: Antiproliferative activity against human HCT15 cells; assay type: functional; details: read-out: LC50 (the source's name)
KM12 = test: Antiproliferative activity against human KM12 cells; assay type: functional; details: read-out: LC50 (the source's name)
SW-620 = test: Antiproliferative activity against human SW620 cells; assay type: functional; details: read-out: LC50 (the source's name)
SNB-19 = test: Antiproliferative activity against human SNB19 cells; assay type: functional; details: read-out: LC50 (the source's name)
SNB-75 = test: Antiproliferative activity against human SNB75 cells; assay type: functional; details: read-out: LC50 (the source's name)
U-251 = test: Antiproliferative activity against human U251 cells; assay type: functional; details: read-out: LC50 (the source's name)
SK-MEL-28 = test: Antiproliferative activity against human SK-MEL-28 cells; assay type: functional; details: read-out: LC50 (the source's name)
SK-MEL-5 = test: Antiproliferative activity against human SK-MEL-5 cells; assay type: functional; details: read-out: LC50 (the source's name)
UACC-257 = test: Antiproliferative activity against human UACC257 cells; assay type: functional; details: read-out: LC50 (the source's name)
UACC-62 = test: Antiproliferative activity against human UACC62 cells; assay type: functional; details: read-out: LC50 (the source's name)
OVCAR-8 = test: Antiproliferative activity against human OVCAR8 cells; assay type: functional; details: read-out: LC50 (the source's name)
SK-OV-3 = test: Antiproliferative activity against human SKOV3 cells; assay type: functional; details: read-out: LC50 (the source's name)
RXF 393 = test: Antiproliferative activity against human RXF393 cells; assay type: functional; details: read-out: LC50 (the source's name)
SN12C = test: Antiproliferative activity against human SN12C cells; assay type: functional; details: read-out: LC50 (the source's name)
TK-10 = test: Antiproliferative activity against human TK10 cells; assay type: functional; details: read-out: LC50 (the source's name)
UO-31 = test: Antiproliferative activity against human UO31 cells; assay type: functional; details: read-out: LC50 (the source's name)
DU-145 = test: Antiproliferative activity against human DU145 cells; assay type: functional; details: read-out: LC50 (the source's name)
BT-549 = test: Antiproliferative activity against human BT549 cells; assay type: functional; details: read-out: LC50 (the source's name)
T47D = test: Antiproliferative activity against human T47D cells; assay type: functional; details: read-out: LC50 (the source's name)
MDA-MB-468 = test: Antiproliferative activity against human MDA-MB-468 cells; assay type: functional; details: read-out: LC50 (the source's name)

COc1ccc([C@@H]2[C@@H](C(O)c3ccoc3)C(=O)N2c2cc(OC)c(OC)c(OC)c2)cc1 (stereo not given in full)
1.1 µM: IC50 (MCF7 [1])

COc1ccc([C@@H]2C(c3ccc(C)s3)C(=O)N2c2cc(OC)c(OC)c(OC)c2)cc1 (mixture of isomers)
0.25 µM: IC50 (MCF7 [1])

COc1ccc([C@@H]2C(c3cc4ccccc4s3)C(=O)N2c2cc(OC)c(OC)c(OC)c2)cc1 (mixture of isomers)
0.85 µM: IC50 (MCF7 [1])

COc1ccc([C@@H]2C(c3cccs3)C(=O)N2c2cc(OC)c(OC)c(OC)c2)cc1 (mixture of isomers)
0.19 µM: IC50 (MDA-MB-231 [2])
> 100 µM: CC50 (CCRF-CEM) | CC50 (HL-60(TB)) | CC50 (K562) | CC50 (A549) | CC50 (EKVX) | CC50 (HOP-62) | CC50 (HOP-92) | CC50 (NCI-H226) | CC50 (COLO 205) | CC50 (HCC 2998) | CC50 (HCT-116) | CC50 (SF-268) | CC50 (SF-295) | CC50 (SF-539) | CC50 (LOX IMVI) | CC50 (Malme-3M) | CC50 (M14) | CC50 (SK-MEL-2) | CC50 (IGROV-1) | CC50 (OVCAR-4) | CC50 (OVCAR-5) | CC50 (786-0) | CC50 (A498) | CC50 (ACHN) | CC50 (CAKI-1) | CC50 (PC-3) | CC50 (MCF7 [3]) | CC50 (NCI/ADR-RES) | CC50 (MDA-MB-231 [4]) | CC50 (MDA-MB-435) | CC50 (MOLT-4) | CC50 (RPMI-8226) | CC50 (NCI-H23) | CC50 [5] | CC50 (NCI-H460) | CC50 (NCI-H522) | CC50 (HCT-15) | CC50 (KM12) | CC50 (SW-620) | CC50 (SNB-19) | CC50 (SNB-75) | CC50 (U-251) | CC50 (SK-MEL-28) | CC50 (SK-MEL-5) | CC50 (UACC-257) | CC50 (UACC-62) | CC50 (OVCAR-8) | CC50 (SK-OV-3) | CC50 (RXF 393) | CC50 (SN12C) | CC50 (TK-10) | CC50 (UO-31) | CC50 (DU-145) | CC50 (BT-549) | CC50 (T47D) | CC50 (MDA-MB-468)
0.064 µM: IC50 (MCF7 [1])

COc1ccc([C@@H]2[C@@H](C(O)c3ccsc3)C(=O)N2c2cc(OC)c(OC)c(OC)c2)cc1 (mixture of isomers)
0.99 µM: IC50 (MCF7 [1])

COc1ccc([C@@H]2C(c3cccc4ccccc34)C(=O)N2c2cc(OC)c(OC)c(OC)c2)cc1 (mixture of isomers)
11.3 µM: IC50 (MCF7 [1])

COc1ccc([C@@H]2[C@@H](c3ccsc3)C(=O)N2c2cc(OC)c(OC)c(OC)c2)cc1O
0.01 µM: IC50 (MCF7 [1])
0.049 µM: IC50 (MDA-MB-231 [2])
